# Key:
# Escherichia coli [1] = test: Antibacterial activity against Escherichia coli ATCC 35210 at […] degC measured after 24 hr by microdilution method; format: functional; details: ATCC 35210, 24 h
# Summary of the method: (§1)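 Bacteria suspended in sterile saline at 1.0×10⁵ CFU/ml and added at 1.0×10⁴ CFU per well to LB broth with compound (1 mg/ml) in 96-well plates. Incubated 24 h at […] °C. MIC was the lowest concentration without visible growth under a binocular microscope. OD 655 nm was read against a blank and a positive control.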
# Escherichia coli [2] = test: Antibacterial activity against Escherichia coli ATCC 35210 at […] degC measured after 72 hr by microdilution method; format: functional; details: ATCC 35210, 72 h
# Summary of the method: (§2)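 Bactericidal endpoint: after the 24 h broth microdilution (1.0×10⁴ CFU per well, LB broth, […] °C), wells were serially subcultured into plates of fresh broth and incubated a further 72 h. MBC was the lowest concentration with no visible growth, taken as 99.5% killing of the original inoculum.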
# Listeria monocytogenes [3] = test: Antibacterial activity against Listeria monocytogenes NCTC 7973 at […] degC measured after 24 hr by microdilution method; format: functional; details: NCTC 7973, 24 h; summary of the method: as §1
# Proteus mirabilis [4] = test: Antibacterial activity against Proteus mirabilis at […] degC measured after 24 hr by microdilution method; format: functional; summary of the method: as §1
# Bacillus cereus [5] = test: Antibacterial activity against clinical isolate Bacillus cereus at […] degC measured after 24 hr by microdilution method; format: functional; summary of the method: as §1
# Micrococcus flavus [6] = test: Antibacterial activity against Micrococcus flavus ATCC 10240 at […] degC measured after 72 hr by microdilution method; format: functional; details: ATCC 10240, 72 h; summary of the method: as §2
# Staphylococcus aureus [7] = test: Antibacterial activity against Staphylococcus aureus ATCC 6538 at […] degC measured after 72 hr by microdilution method; format: functional; details: ATCC 6538, 72 h; summary of the method: as §2
# Aspergillus versicolor = test: Antifungal activity against Aspergillus versicolor ATCC 11730 at 28 degC measured after 72 hr by microdilution method; format: functional; details: ATCC 11730, 72 h
# Summary of the method: (§3)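 Fungi were kept on malt agar at 4 °C. Spores were washed off with sterile 0.85% saline containing 0.1% Tween 80 and adjusted to about 1.0×10⁵ per well. Compounds were dissolved in DMSO (1 mg/ml stock) and serially diluted in malt broth with inoculum in 96-well plates, 72 h at 28 °C, for MIC. MFC came from subculture into fresh broth for a further 72 h at 28 °C.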
# Staphylococcus aureus [8] = test: Antibacterial activity against Staphylococcus aureus ATCC 6538 at […] degC measured after 24 hr by microdilution method; format: functional; details: ATCC 6538, 24 h; summary of the method: as §1
# Aspergillus fumigatus = test: Antifungal activity against plant isolate Aspergillus fumigatus at 28 degC measured after 72 hr by microdilution method; format: functional; summary of the method: as §3
# Proteus mirabilis [9] = test: Antibacterial activity against Proteus mirabilis at […] degC measured after 72 hr by microdilution method; format: functional; summary of the method: as §2
# Bacillus cereus [10] = test: Antibacterial activity against clinical isolate Bacillus cereus at […] degC measured after 72 hr by microdilution method; format: functional; summary of the method: as §2
# Pseudomonas aeruginosa [11] = test: Antibacterial activity against Pseudomonas aeruginosa ATCC 27853 at […] degC measured after 72 hr by microdilution method; format: functional; details: ATCC 27853, 72 h; summary of the method: as §2
# Penicillium ochrochloron = test: Antifungal activity against Penicillium ochrochloron ATCC 9112 at 28 degC measured after 72 hr by microdilution method; format: functional; details: ATCC 9112, 72 h; summary of the method: as §3
# Talaromyces funiculosus = test: Antifungal activity against Talaromyces funiculosus ATCC 36839 at 28 degC measured after 72 hr by microdilution method; format: functional; details: ATCC 36839, 72 h; summary of the method: as §3
# Aspergillus flavus = test: Antifungal activity against Aspergillus flavus ATCC 9643 at 28 degC measured after 72 hr by microdilution method; format: functional; details: ATCC 9643, 72 h; summary of the method: as §3
# Micrococcus flavus [12] = test: Antibacterial activity against Micrococcus flavus ATCC 10240 at […] degC measured after 24 hr by microdilution method; format: functional; details: ATCC 10240, 24 h; summary of the method: as §1
# Salmonella typhimurium [13] = test: Antibacterial activity against Salmonella enterica subsp. enterica serovar TyphimuriumATCC 13311 at […] degC measured after 72 hr by microdilution method; format: functional, Salmonella enterica subsp. enterica serovar Typhimurium; details: ATCC 13311, 72 h; summary of the method: as §2
# Trichoderma viride = test: Antifungal activity against Hypocrea rufa IAM 5061 at 28 degC measured after 72 hr by microdilution method; format: functional; details: IAM 5061, 72 h; summary of the method: as §3
# Fulvia fulva = test: Antifungal activity against Passalora fulva TK5318 at 28 degC measured after 72 hr by microdilution method; format: functional; details: TK5318, 72 h; summary of the method: as §3
# Salmonella typhimurium [14] = test: Antibacterial activity against Salmonella enterica subsp. enterica serovar Typhimurium ATCC 13311 at […] degC measured after 24 hr by microdilution method; format: functional; details: ATCC 13311, 24 h; summary of the method: as §1
# Listeria monocytogenes [15] = test: Antibacterial activity against Listeria monocytogenes NCTC 7973 at […] degC measured after 72 hr by microdilution method; format: functional; details: NCTC 7973, 72 h; summary of the method: as §2
# Aspergillus niger = test: Antifungal activity against Aspergillus niger ATCC 6275 at 28 degC measured after 72 hr by microdilution method; format: functional; details: ATCC 6275, 72 h; summary of the method: as §3
# Pseudomonas aeruginosa [16] = test: Antibacterial activity against Pseudomonas aeruginosa ATCC 27853 at […] degC measured after 24 hr by microdilution method; format: functional; details: ATCC 27853, 24 h; summary of the method: as §1
Structure (SMILES),MIC (Escherichia coli [1]) [µM],MBC (Escherichia coli [2]) [µM],MIC (Listeria monocytogenes [3]) [µM],MIC (Proteus mirabilis [4]) [µM],MIC (Bacillus cereus [5]) [µM],MBC (Micrococcus flavus [6]) [µM],MBC (Staphylococcus aureus [7]) [µM],MFC (Aspergillus versicolor) [µM],MIC (Aspergillus versicolor) [µM],MIC (Staphylococcus aureus [8]) [µM],MFC (Aspergillus fumigatus) [µM],MIC (Aspergillus fumigatus) [µM],MBC (Proteus mirabilis [9]) [µM],MBC (Bacillus cereus [10]) [µM],MBC (Pseudomonas aeruginosa [11]) [µM],MFC (Penicillium ochrochloron) [µM],MIC (Penicillium ochrochloron) [µM],MFC (Talaromyces funiculosus) [µM],MIC (Talaromyces funiculosus) [µM],MFC (Aspergillus flavus) [µM],other results
COc1cc(Cc2nnc(Nc3ccc(C(F)(F)F)cc3)s2)c(S(=O)(=O)N2CCCC2)cc1OC,18.9,37.8,18.9,18.9,9.5,37.8,18.9,37.8,18.9,9.5,37.8,18.9,37.8,18.9,18.9,37.8,18.9,37.8,18.9,37.8,MIC (Aspergillus flavus): 18.9 µM; MIC (Micrococcus flavus [12]): 18.9 µM; MBC (Salmonella typhimurium [13]): 18.9 µM; MFC (Trichoderma viride): 18.9 µM; MIC (Trichoderma viride): 9.5 µM; MFC (Fulvia fulva): 75.6 µM; MIC (Fulvia fulva): 18.9 µM; MIC (Salmonella typhimurium [14]): 9.5 µM; MBC (Listeria monocytogenes [15]): 18.9 µM; MFC (Aspergillus niger): 37.8 µM; MIC (Aspergillus niger): 18.9 µM; MIC (Pseudomonas aeruginosa [16]): 9.5 µM
COc1cc(Cc2nnc(Nc3ccc(Cl)cc3)s2)c(S(=O)(=O)N2CCCCC2)cc1OC,19.7,39.4,39.4,19.7,9.8,39.4,39.4,19.7,9.8,19.7,39.4,19.7,78.7,19.7,19.7,39.4,19.7,39.4,19.7,19.7,MIC (Aspergillus flavus): 9.8 µM; MIC (Micrococcus flavus [12]): 19.7 µM; MBC (Salmonella typhimurium [13]): 19.7 µM; MFC (Trichoderma viride): 19.7 µM; MIC (Trichoderma viride): 9.8 µM; MFC (Fulvia fulva): 19.7 µM; MIC (Fulvia fulva): 9.8 µM; MIC (Salmonella typhimurium [14]): 9.8 µM; MBC (Listeria monocytogenes [15]): 78.8 µM; MFC (Aspergillus niger): 39.4 µM; MIC (Aspergillus niger): 19.7 µM; MIC (Pseudomonas aeruginosa [16]): 9.8 µM

# From ChEMBL document CHEMBL3045677, “Sulfonamide-1,2,4-thiadiazole derivatives as antifungal and antibacterial agents: synthesis, biological evaluation, lipophilicity, and conformational studies” (2010)
